# OX1R antag-1 = antagonists of human orexin 1 receptor (OX1R). actives 1.8% (n = 330,000). AID 485270. inhibition, % at 6.6 µM. OX1R-expressing cells, FRET antagonist read-out; in the data active means inhibition mostly above about 38%, no sharp cut-off; inactive means mostly below about 40%;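 further: 0% = agonist challenge alone and 100% = reference antagonist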
# CHO parental Ca = counter-screen: ATP calcium response change in parental CHO cells. parental CHO-K1, ATP-induced calcium, Fluo-8 fluorescence. inhibition, % at 5.6 µM. actives 0.63% (n = 330,000). AID 463079;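 active means inhibition above that plate's mean sample inhibition plus 3 SD, cut at about 26% in these data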;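 further: 0% = ATP-challenged DMSO wells and 100% = DMSO wells without ATP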
#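 Assay system – parental CHO cells · Reagent – ATP stimulus · Detection – intracellular calcium via Fluo-8 no-wash fluorescent dye · Evaluation – percent inhibition of ATP-evoked calcium rise, normalized to controls · Controls – ATP wells versus no-ATP DMSO wells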
# GPR7 antag = blocks human GPR7 receptor signaling | AID 1861 | inhibition, % at 4.4 µM | GPR7-expressing cells, fluorescence antagonist assay | actives 1.1% (n = 290,000) | P48145; in the data active means inhibition above about 16%, passing the limit was not always enough;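 further: cells stimulated with the agonist NPW; 0% = agonist with vehicle and 100% = vehicle without agonist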
# Target sequence (P48145 whole entry, looked up): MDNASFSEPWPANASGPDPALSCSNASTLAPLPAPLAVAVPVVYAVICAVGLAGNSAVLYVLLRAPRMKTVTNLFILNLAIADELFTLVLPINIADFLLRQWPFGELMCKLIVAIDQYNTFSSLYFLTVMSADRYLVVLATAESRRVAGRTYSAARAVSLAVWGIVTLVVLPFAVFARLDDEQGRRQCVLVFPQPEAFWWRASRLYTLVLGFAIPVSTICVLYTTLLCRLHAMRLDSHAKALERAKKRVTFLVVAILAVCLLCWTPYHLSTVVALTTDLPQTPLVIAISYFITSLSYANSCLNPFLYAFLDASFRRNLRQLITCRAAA
# OX1R antag-2 = blocks the human orexin 1 receptor | AID 434989 | actives 0.43% (n = 330,000) | O43613 | inhibition, % at 5 µM | CHO/OX1R cells, Fluo-8 calcium fluorescence, orexin A;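 active means inhibition above its plate's threshold, mean inhibition of all tested compounds on the plate plus 3 SD, cut at about 37% in these data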;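 further: 0% = orexin A challenge wells and 100% = SB-334867-A antagonist wells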
# MPTP block = permeability transition pore inhibition; isolated mouse mitochondria, Ca2+ swelling absorbance, 30 min; inhibition, % at 10 µM; actives 1.4% (n = 360,000); AID 602449;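 active means inhibition of 50% or more, scaled per plate between neutral and stimulator controls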;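 further: 0% = DMSO wells given calcium and 100% = 1 mM EGTA wells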
# Rh123 counter = Rhodamine 123 counter-screen of mitochondrial pore hits. shares compounds with MPTP block. isolated mitochondria, membrane potential, Rhodamine 123 fluorescence. inhibition, % at 10 µM. actives 78% (n = 5,000); in the data active means inhibition above about 22%;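 further: 0% = DMSO vehicle and 100% = positive control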
# MPTP swell DR = dose response confirmation of mitochondrial permeability transition pore inhibitors. shares compounds with MPTP block. isolated mitochondria swelling, absorbance. IC50, µM. actives 58% (n = 780). AID 651561; in the data active means IC50 below about 20 µM
# MPTP cs DR = counter-screen for mitochondrial permeability transition pore inhibitors, dose response | isolated mitochondria counterscreen, fluorescence read-out | shares compounds with MPTP block | AID 651564 | actives 49% (n = 780) | IC50, µM; in the data active means IC50 below about 80 µM
# Active calls of the source: *; i = inactive; nt = no result given. A selection: hits, their analogues and other compounds. The true share with any hit is near 3.8%.
SMILES,OX1R antag-1,CHO parental Ca,GPR7 antag,OX1R antag-2,MPTP block,Rh123 counter,others
O=c1oc2ccccc2c(Nc2ccc(Cl)cc2)c1[N+](=O)[O-],21,10,-12,-4,56*,83*,
CCCCCCc1cc2cc(C(=O)Nc3ccccc3OC)c(=O)oc2cc1O,8,-1,0,0,57*,-5,MPTP swell DR=2.6*;MPTP cs DR=<2.5*
COC(=O)c1c(NC(=O)c2ccccc2[N+](=O)[O-])sc2c1CC(C)(C)NC2(C)C,14,-7,0,-15,0,nt,
CC(=O)NC(=S)Nc1cccc2ccc(C)nc12,6,7,-21,-18,3,nt,
CCCCN(CCCC)C(=O)C1(P(=O)(c2ccccc2)c2ccccc2)CCC1,13,-18,-4,-51,-2,nt,
Cc1ccc(NS(=O)(=O)c2cc([N+](=O)[O-])ccc2NNC(=S)Nc2cccc(Cl)c2)c(C)c1,4,20,-12,16,86*,-2,
O=c1c2ccccc2nc(N/N=C/c2c(O)ccc3ccccc23)n1O,29,-9,-9,-5,52*,-19,
C=CCS/C(N)=N\N=C\c1cc(Br)cc([N+](=O)[O-])c1O,56,1,-11,0,53*,51*,
C/C(=N\NC(=O)c1ccccc1F)c1cccc(NC(=O)c2ccccc2)c1,10,-12,-8,-22,-4,nt,
C[n+]1ccc(/C=N/Nc2nc(Cl)c(C#N)c(Cl)c2Cl)cc1,54*,-7,6,0,103*,76*,
CC(C)c1ccc(CNc2c([N+](=O)[O-])c(=O)oc3ccccc23)cc1,15,5,3,-12,87*,94*,
CCOC(=O)C1=C(COC(=O)CCNS(=O)(=O)c2ccc(C)c(C)c2)NC(=O)NC1C (configuration not stated),3,-24,nt,-26,-1,nt,
COc1ccc(Cl)cc1NC(=O)CSc1nnc(Cc2ccc(C)cc2)c(=O)[nH]1,50*,-5,nt,-15,63*,67*,
Cc1ccccc1-c1cc(C(=O)Nc2sc(C(=O)OC(C)C)c(C)c2C#N)c2ccccc2n1,45*,1,-14,-11,91*,79*,
CCCN(CC(=O)Nc1ccccc1C)C(=O)C1CCN(S(=O)(=O)c2cccc(C(F)(F)F)c2)CC1,23,-11,nt,-40,0,nt,
CO[C@H]1CN(C)C(=O)c2cc(NC(=O)C3CCOCC3)ccc2OC[C@H](C)N(Cc2nccs2)C[C@H]1C,nt,nt,nt,nt,-1,nt,
Cc1ccccc1NC(=O)c1ccc(CN2CCC(Cc3ccccc3)CC2)cc1,-6,4,10,-33,56*,-8,MPTP swell DR=12*;MPTP cs DR=36*
Cc1ccc(C(=O)NC(=S)NNC(=O)c2ccccc2)cc1,7,15,-5,11,10,nt,
C#CCNC(=O)C[C@@H]1C[C@@]2(C(=O)OCC)CCC=C2N(CCC2=CCCCC2)C1=O,nt,nt,nt,nt,1,nt,
COc1cc(C(O)c2nc(-c3cc(F)cc(F)c3)cs2)ccc1F (configuration not stated),nt,nt,nt,nt,4,nt,
CCCCCCCCCCCCCCCC(O)C[N+](C)(C)CCO (configuration not stated),nt,nt,nt,nt,2,nt,
COc1ccccc1NS(=O)(=O)c1ccc2oc(SCc3ccc(F)cc3)nc2c1,23,-10,-1,2,7,nt,
COC(=O)Nc1cc(C)nc2ccccc12,16,1,-14,3,1,nt,
CCCc1cc(=O)[nH]c(SCc2ccc(Cl)cc2)n1,9,1,-9,1,1,nt,
O=c1ccncn1C1OC(CO)C(O)C1O (configuration not stated),nt,nt,nt,nt,0,nt,
SMILES,OX1R antag-1,CHO parental Ca,GPR7 antag,OX1R antag-2,MPTP block,Rh123 counter,others
O=c1c(Sc2ccccc2)c(C(F)(F)F)[nH]n1-c1ccccc1,22,0,-2,-3,70*,89*,
CCOc1ccc(Cl)cc1-c1cc(C(=O)Nc2ccc(C(C)C)cc2)[nH]n1,nt,nt,nt,nt,4,nt,
O=C(Cc1ccccc1)Nc1cccc(-c2nnc(-c3ccco3)o2)c1,15,-24,7,-20,-1,nt,
Cc1ccc(NC(=O)C(C)c2ccc(-c3ccccc3)c(F)c2)cc1 (configuration not stated),42,34,8,32,89*,110*,
COc1cc(NC(=O)Cc2nn(C)c(=O)c3ccccc23)cc(OC)c1,4,33,2,16,20,nt,
Clc1ccc(/C=C\c2nccc3c2[nH]c2ccccc23)cc1,nt,nt,-11,nt,70*,83*,
Clc1cccc(Nc2nc(-c3ccncc3)nc3ccccc23)c1,19,-15,1,16,69*,83*,
C=C(C(=O)c1ccccc1)C(C(=C)C(=O)c1ccccc1)c1ccc(OC)cc1,2,-5,-10,-16,3,nt,
CC(C)N=c1scc(-c2cccs2)n1/N=C/c1ccc(O)c(O)c1O,17,14,-3,20,95*,50*,
c1ccc2c(CSc3ncnc4nc[nH]c34)cccc2c1,25,22,-3,-7,56*,41*,
CN(C)c1ccccc1-c1cc(NC=O)c2ncc(-c3cccc(C(F)(F)F)c3)n2c1,nt,nt,nt,nt,3,nt,
NC1=NC[C@@H](Cc2ccc(O)cc2)N1CCCCC1CCCCC1,24,-13,nt,-7,60*,5,MPTP swell DR=9.6*;MPTP cs DR=24*
N#Cc1c(C(F)(F)F)cc(=O)n2c1[nH]c1ccccc12,nt,nt,-26,nt,92*,94*,
COc1cc(CCc2ccccc2)c(C(=O)O)c(O)c1C/C=C(/C)CCC=C(C)C,15,46*,nt,23,87*,56*,
